One assay has as its target T1, Renin (Homo sapiens) (UniProt P00797).
T1 sequence (whole entry): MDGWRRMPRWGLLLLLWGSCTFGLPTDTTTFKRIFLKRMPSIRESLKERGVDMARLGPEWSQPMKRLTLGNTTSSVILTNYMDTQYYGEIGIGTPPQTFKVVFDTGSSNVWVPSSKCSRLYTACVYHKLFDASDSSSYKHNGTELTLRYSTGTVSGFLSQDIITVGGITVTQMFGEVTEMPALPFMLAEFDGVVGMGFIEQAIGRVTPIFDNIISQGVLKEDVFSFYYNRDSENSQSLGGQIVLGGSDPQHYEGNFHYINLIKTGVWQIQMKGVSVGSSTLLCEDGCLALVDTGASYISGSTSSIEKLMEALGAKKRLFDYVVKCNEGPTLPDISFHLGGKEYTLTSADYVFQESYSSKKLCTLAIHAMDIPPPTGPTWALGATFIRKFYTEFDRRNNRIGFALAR
Kind of assay: Percent inhibition against human renin at the concentration of 1 uM.
`CC(C)CCNC(=O)C(Cc1c[nH]c2ccccc12)NC(=O)[C@H](CCCCN)N1C(=O)CN[C@H](CC(C)C)C(=O)N[C@@H](Cc2ccccc2)C1=O` (stereo in doubt): the inhibition was determined as 10%.

The target of another assay is T1, Renin (Homo sapiens). Kind of assay: Percent inhibition against human renin at the concentration of 10 uM.
For `CC(C)CCNC(=O)C(Cc1c[nH]c2ccccc12)NC(=O)[C@H](CCCCN)N1C(=O)CCC(=O)N[C@@H](Cc2ccccc2)C1=O` (stereo in doubt), the inhibition is 53%.

For the compound `CC[C@H](C)[C@@H]1NCC(=O)N([C@@H](CCCCN)C(=O)NC(Cc2c[nH]c3ccccc23)C(=O)NCCC(C)C)C(=O)[C@H](Cc2ccccc2)NC1=O` (stereo in doubt), the inhibition was found to be 45%.

For the compound `CC[C@@H](C)[C@@H]1NCC(=O)N[C@@H](Cc2ccccc2)C(=O)N([C@@H](CCCCN)C(=O)NC(Cc2c[nH]c3ccccc23)C(=O)NCCC(C)C)C1=O` (stereo in doubt), the inhibition is 58%.

The target in the next assay is T1, Renin (Homo sapiens). Kind of assay: Percent inhibition against human renin at the concentration of 100 uM. In a few lines:
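Each compound was tested twice at 100 µM against partially purified human renal renin with human plasma angiotensinogen in pH 7.0 phosphate buffer with protease inhibitors and 1% DMSO, for 120 min at 30 °C. Angiotensin I generation was quantified by radioimmunoassay and expressed as percent inhibition of the vehicle control rate.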
`CC(C)CCNC(=O)C(Cc1c[nH]c2ccccc12)NC(=O)[C@H](CCCCN)N1C(=O)CN[C@H](CC(C)C)C(=O)N[C@@H](Cc2ccccc2)C1=O` (stereo in doubt) yielded an inhibition of 88%.

In turn, `CCC(C)CNC(=O)C(Cc1c[nH]c2ccccc12)NC(=O)[C@H](CCCCN)N1C(=O)CC(C)(C)CC(=O)N[C@@H](Cc2ccccc2)C1=O` (stereo in doubt) had an inhibition of 63%.

As to `CC(C)CCNC(=O)C(Cc1c[nH]c2ccccc12)NC(=O)[C@H](CCCCN)N1C(=O)[C@H](Cc2ccccc2)NC(=O)CN[C@H](Cc2ccccc2)C1=O` (stereo in doubt), the inhibition was 57%.

`CC(C)CCNC(=O)C(Cc1c[nH]c2ccccc12)NC(=O)[C@H](CCCCN)N1C(=O)CSCC(=O)N[C@@H](Cc2ccccc2)C1=O` (stereo in doubt) had an inhibition of 66%.

Compound `CC[C@H](C)[C@@H]1NCC(=O)N([C@@H](CCCCN)C(=O)NC(Cc2c[nH]c3ccccc23)C(=O)NCCC(C)C)C(=O)[C@H](Cc2ccccc2)NC1=O` (stereo in doubt) registered an inhibition of 84%.

`CC(C)CCNC(=O)C(Cc1c[nH]c2ccccc12)NC(=O)[C@H](CCCCN)N1C(=O)[C@H](Cc2ccccc2)NCC(=O)N[C@@H](Cc2ccccc2)C1=O` (stereo in doubt) gave an inhibition of 52%.

The target in a further assay is T2, Renin (Homo sapiens, UniProt P00797).
T2 sequence (P00797 whole entry): T1 sequence (whole entry)
Kind of assay: Inhibition of human renin.
Consider `COC(=O)[C@H](CC(C)C)NC(=O)C(Cc1c[nH]c2ccccc12)NC(=O)[C@H](CCCCN)N1C(=O)CC[C@H](NC(=O)OCc2ccccc2)C(=O)N[C@@H](Cc2ccccc2)C1=O` (stereo in doubt), for which the concentration for half-maximal inhibition (IC50) was found to be 3200 nM.

`CC(C)CCNC(=O)C(Cc1c[nH]c2ccccc12)NC(=O)[C@H](CCCCN)N1C(=O)COCC(=O)N[C@@H](Cc2ccccc2)C1=O` (stereo in doubt): the IC50 was determined as 2300 nM.

Take `CC(C)CCNC(=O)C(Cc1c[nH]c2ccccc12)NC(=O)[C@H](CCCCN)N1C(=O)C(c2ccccc2)CCC(=O)N[C@@H](Cc2ccccc2)C1=O` (stereo in doubt): 1500 nM corresponded to half-maximal inhibition (IC50).

`CC(C)CC(C)CNC(=O)C(Cc1c[nH]c2ccccc12)NC(=O)[C@H](CCCCN)N1C(=O)CC(C)CC(=O)N[C@@H](Cc2ccccc2)C1=O` (stereo in doubt) returned an IC50 of 240 nM.

`CCC(C)CNC(=O)C(Cc1c[nH]c2ccccc12)NC(=O)[C@H](CCCCN)N1C(=O)[C@H](Cc2ccccc2)NC(=O)CCC(C)(C)C1=O` (stereo in doubt) registered a half-maximal inhibitory concentration (IC50) of 1400 nM.

Take `CC(C)CCNC(=O)C(Cc1c[nH]c2ccccc12)NC(=O)[C@H](CCCCN)N1C(=O)CN[C@@H](Cc2ccccc2)C(=O)N[C@@H](Cc2ccccc2)C1=O` (stereo in doubt): the half-maximal inhibitory concentration (IC50) was found to be 750 nM.

As for `COC(=O)[C@H](CC(C)C)NC(=O)C(Cc1c[nH]c2ccccc12)NC(=O)[C@H](CSCNC(C)=O)NC(=O)[C@H](Cc1ccccc1)NC(=O)OC(C)(C)C` (stereo in doubt), inhibition was half-maximal at 40000 nM (IC50).

Consider `CC(C)CCNC(=O)C(Cc1c[nH]c2ccccc12)NC(=O)[C@H](CCCCN)N1C(=O)CN[C@H](Cc2ccccc2)C(=O)N[C@@H](Cc2ccccc2)C1=O` (stereo in doubt), for which inhibition was half-maximal at 2740 nM (IC50).

Turning to `COC(=O)[C@H](CC(C)C)NC(=O)C(Cc1c[nH]c2ccccc12)NC(=O)[C@H](CCCCN)NC(=O)[C@H](Cc1ccccc1)NC(=O)OCc1ccccc1` (stereo in doubt), the IC50 was found to be 31000 nM.

Source of the values: ChEMBL document CHEMBL1124915, “Inhibitors of human renin. Cyclic peptide analogues containing a D-Phe-Lys-D-Trp sequence” (J Med Chem, 1990).
